Screen size: about 190,000 compounds; about 660 (0.35%) were called active.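 Rule for the calls: active = activation factor of 2 or more at 20 µM; inactive = the rest.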 This excerpt belongs to a sample that is enriched for actives.
What follows are compounds tested against Mannose-6-phosphate isomerase (Homo sapiens) (UniProt P34949) (assay: human PMI activators, high substrate, primary screen, biochemical, fluorescence intensity, near-saturating mannose 6-phosphate (AID 1216)). Conditions: coupled PMI enzyme assay, resazurin fluorescence, 20 min; at 20 µM; active compounds read high; 1 = untreated enzyme, 0 = substrate-free blank.
Sequence of Mannose-6-phosphate isomerase (Homo sapiens) (P34949 whole entry, looked up): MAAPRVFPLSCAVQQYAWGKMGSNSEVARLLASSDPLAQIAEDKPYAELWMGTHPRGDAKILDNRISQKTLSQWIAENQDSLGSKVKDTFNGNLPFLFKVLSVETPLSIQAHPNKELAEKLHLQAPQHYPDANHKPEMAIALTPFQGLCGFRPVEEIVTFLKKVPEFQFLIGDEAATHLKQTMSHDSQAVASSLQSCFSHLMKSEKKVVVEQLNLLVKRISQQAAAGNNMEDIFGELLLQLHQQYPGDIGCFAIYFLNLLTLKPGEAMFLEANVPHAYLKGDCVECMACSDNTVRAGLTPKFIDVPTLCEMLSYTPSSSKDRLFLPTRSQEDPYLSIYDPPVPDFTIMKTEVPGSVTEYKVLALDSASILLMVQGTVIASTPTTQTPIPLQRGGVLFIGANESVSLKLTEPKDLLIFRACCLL
Summary of the method: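 Test system: human phosphomannose isomerase with PGI, G6PDH, diaphorase coupling enzymes; amount: 15 ng/mL PMI; incubation: enzyme reaction with compound 20 min at room temperature; technique: resorufin fluorescence (Ex 544/Em 590 nm) from resazurin via diaphorase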

Activation factor, inactive:
NS(=O)(=O)c1cccc(NC(=O)CN2CCCc3ccccc32)c1 1.1, COc1cc(/C=N/O)ccc1OCc1ccc([N+](=O)[O-])cc1 1, O=C(NNC(=O)c1ccccc1[N+](=O)[O-])Nc1ccccc1C(F)(F)F 1, COc1ccc(NC(=O)c2sc(N3CCOCC3)nc2-c2ccccc2)c(OC)c1 1, COCCCNC(=S)NC(=O)c1ccc([N+](=O)[O-])cc1 0.9, COc1ccc(-c2nn(-c3ccccc3)cc2CN2CCCO2)c(F)c1 1, Cc1ccc(N2C(=O)C(Cc3ccccc3)NC2=S)cc1 (stereo not drawn) 0.8, Cc1cc(OCCCN2CCN(Cc3ccccc3)CC2)ccc1[N+](=O)[O-] 1, COCCn1c(C)cc(C2=NNC(=Nc3ccc(F)cc3)SC2)c1C 1.3, Cc1ccc(NC(=O)N2CCSc3ccccc32)cc1 0.9, CC1=C(C)CC(C(=O)NNC(=O)c2csc3c2CCC(C(C)(C)C)C3)C(C(=O)O)C1 (stereo not drawn) 1, O=C(NCc1ccccc1Cl)C1CCCO1 (stereo not drawn) 1, O=c1[nH]cnc2c1c(-c1ccccc1)cn2-c1ccc(F)cc1 1, C=CCc1ccccc1OCC(=O)N/N=C/c1ccccc1OCC 0.9, CCc1cccc(CC)c1NC(=S)NCc1ccc2[nH]c(C)cc2c1 0.9, Cc1ccc(S(=O)(=O)CCC(=O)OCc2ccccc2)cc1 1, Cc1cccc(C)c1NC(=O)c1ccc(CN2CCc3ccccc3C2)cc1 1, CC(C)(C)C(=O)c1cnc(Nc2ccccc2)s1 1, CC(C)C(=O)Nc1ccc2oc(=O)ccc2c1 1, O=C(NC1CCCC1)C(c1ccc(N2CCOCC2)cc1)N(C(=O)c1ccco1)c1ccccc1F (stereo not drawn) 0.9, Cc1cc(/C=C2/NC(=O)NC2=O)c(C)n1-c1cccnc1 0.9, CCOC(=O)C1=C(CN2CCCCCC2)NC(=O)NC1c1cccc([N+](=O)[O-])c1 (stereo not drawn) 0.9, O=C(COC(=O)c1ccc(F)cc1)Nc1nc2ccc([N+](=O)[O-])cc2s1 1, COC(=O)c1[nH]c2ccccc2c1NC(=O)CN1CCCc2ccccc21 0.9, CCc1cccc(C)c1NC(=S)N(CCCN1CCN(C)CC1)Cc1cccs1 1, Cn1cnnc1Sc1ccc(S(C)(=O)=O)cc1[N+](=O)[O-] 0.9, CC1(C)OC(=O)C(=CSc2ccc(C(C)(C)C)cc2)C(=O)O1 1.1, COc1ccc(C2CC(c3cccs3)=NN2C(=O)CSc2nnc(N)s2)cc1OC (stereo not drawn) 1, Cc1cc(SCC(=O)NCCN2C(=O)CSC2=O)nc2ccccc12 1.2, O=C(Nc1ccccc1N1CCN(C(=O)c2ccccc2)CC1)c1ccc2c(c1)OCO2 0.9, O=C(CNC(=O)c1cc(=O)[nH]c2ccccc12)Nc1ccc(F)c(F)c1 0.9, Cc1ccc(/C(N)=N/OC(=O)COc2ccc(Cl)c(C)c2)cc1 1, OCCC#Cc1ccc(CN2CCN(Cc3ccsc3)C(CCO)C2)cc1 (stereo not drawn) 1, c1ccc(Nc2n[nH]nc2-c2ccccc2)cc1 0.9, COc1ccc(C2CC(c3cccs3)=NN2c2ccccc2)cc1 (stereo not drawn) 1.2, CS(=O)(=O)N(CC(=O)NC1CCCC1)Cc1ccc(F)cc1 1, CCOC(=O)C(CC)/C(C)=N\NC(=O)c1cccc(C)c1 (stereo not drawn) 0.9, COc1ccc(C(=O)/C=C/c2ccc(OC3CSC3)cc2)cc1 0.9, COc1ccccc1N(C)S(=O)(=O)c1ccc(Cl)c(C(=O)N2CCC(C(N)=O)CC2)c1 1.1, S=C(NC1CCCCC1)NN1CCOCC1 1.1, CSc1nc(O)c(Cc2ccccc2)c(=O)[nH]1 1, CCN(C(=O)COC(=O)c1cc(NS(=O)(=O)c2ccc(Cl)c([N+](=O)[O-])c2)ccc1O)C1CCCCC1 0.9, CCOC(=O)N1CCN(C(=O)Cn2cnc3ccccc3c2=O)CC1 1, CCCC(=O)Nc1cccc(NC(=S)NC(=O)C(C)Oc2ccc(Cl)cc2Cl)c1 (stereo not drawn) 1, COc1ccc(/C=C/C(=O)c2ccc(OC)cc2O)cc1 0.9, CCOC(=O)/C(=N\Nc1cc(Cl)ccc1Cl)N1CCN(C)CC1 1, CCn1c(N)c(Br)c(=O)[nH]c1=O 1.1, CSc1cccc(NC(=S)N(Cc2ccccc2)Cc2ccccn2)c1 0.9, Cc1ccc(N2NC(=O)/C(=C/C=C/c3ccco3)C2=O)cc1C 1.2, COc1ccccc1NC(=O)C1=C(C)Nc2nc3ccccc3n2C1c1cccs1 (stereo not drawn) 1, COc1cccc(-n2cc3c(c2-c2ccccc2)c(=O)n(C)c(=O)n3C)c1 1, O=C(N/C(=C\c1ccc(F)cc1)C(=O)N1CCCCCC1)c1ccccc1 0.9, Cn1nc(-c2ccccc2)c(CO)c1Sc1ccccc1 1, CC1Cc2ccccc2N1C(=O)CSc1nnc(-c2ccc(S(=O)(=O)N3CCCC3)cc2)n1C (stereo not drawn) 0.4, CCCSc1nc2c(c(=O)n(C)c(=O)n2C)n1Cc1ccc(C)cc1 1, CCC(=O)NC(=Nc1nc2ccccc2s1)NC(=O)CC 1.1, COc1ccccc1NC(=S)N1CCN(C(c2ccccc2)c2ccccc2)CC1 1, c1ccc2[nH]c(-c3nc4ccccc4[nH]3)nc2c1 1.1, Cc1ccc(N/C(N)=N/c2nc(C(F)(F)F)cc(C(F)(F)F)n2)cc1 1.1, CC(=O)c1cc(C#N)c(N2CC(C)OC(C)C2)nc1C (stereo not drawn) 1, O=C(Nc1ccccc1)c1cc2ccccc2[nH]1 0.9, Nc1ncc(-c2cc3ccccc3oc2=O)s1 0.8, Cc1cccc(C)c1NC(=S)N(Cc1cccnc1)Cc1ccccc1Cl 0.8, COc1cccc2cc(/C(C)=N/NC(=O)c3ccco3)oc12 1.1, O=C(CO/N=C/c1ccccc1OC(F)F)NC1CCCC1 1.1, CCOC(=O)C1=C(C)NC(C)=C(C(=O)OCC)C1c1ccccn1 1, CN1CCN(S(=O)(=O)c2cccc(C(=O)O)c2)CC1 1.1, NC(=O)CC[C@@H]1NC(=O)[C@@H]2CCCN2C(=O)c2cc([N+](=O)[O-])cc(F)c2NCCC[C@@H](C(N)=O)NC1=O 1, COC(=O)c1nc(NC(=O)c2ccc(F)cc2)n[nH]1 1, COc1ccccc1N(CC(=O)Nc1ccc(C(F)(F)F)cc1)S(C)(=O)=O 1.1, CCOc1ccc(C2c3[nH]c4ccccc4c3CCN2Cc2cn(CC)nc2C)cc1 (stereo not drawn) 0.8, CCCCC(NS(=O)(=O)c1ccc(C)cc1)C(=O)Oc1ccc2c3c(c(=O)oc2c1)CCC3 (stereo not drawn) 0.9, CC(C)N(C(=O)Cn1cc(SCC(=O)N2CCCC2)c2ccccc21)C(C)C 1, O=C(NNC1CC(=O)N(c2cccc(Cl)c2)C1=O)c1cccnc1 (stereo not drawn) 1.2, CS/C(=C\[N+](=O)[O-])Nc1ccc(C)cc1 1, COc1ccccc1N1N=C(c2cccs2)CC1c1ccccc1 (stereo not drawn) 1.2, CCN(CC)CCN1C(=O)C(=O)/C(=C(/O)c2ccc(OC)c(OC)c2)C1c1ccccn1 (stereo not drawn) 1.2, CC(CC(=O)Nc1ccccc1)n1ccnc1 (stereo not drawn) 1, CC(CCO)Nc1nc2c([nH]1)c(=O)n(C)c(=O)n2C (stereo not drawn) 0.9, O=C(/C=C/c1ccc(Cl)c([N+](=O)[O-])c1)c1cccnc1 1.1, COc1ccc(Br)cc1/C=N/NC(=O)c1cccc(S(=O)(=O)N2CCOCC2)c1 1, Cc1c(-c2cccc(Cl)c2)nc2ccccc2c1C(=O)OCC(=O)N(C)C1CCS(=O)(=O)C1 (stereo not drawn) 1, O=C(O)c1ccc(N/N=C/c2cn(-c3ccccc3)nc2-c2cccs2)cc1 1.7, COc1ccc(CNc2c(CO)cnc3c2cnn3C)cc1 1, O=C(CSc1ncccn1)NCCc1ccccc1 1, Cc1ccc2nc(NCCCNC(=O)c3cnccn3)c(C#N)cc2c1 0.9, Cn1c(CO)cnc1SCc1ccccc1 1.1, Cc1ccc(C2=NN(C(=O)COc3ncnc4ccccc34)C(c3ccco3)C2)cc1 (stereo not drawn) 0.8

Activation factor, active:
S=c1ccc2ccccc2[nH]1 2.8, COc1ccc(/C=C/C(=O)c2cc(Br)ccc(=O)c2O)cc1 2.1, CSc1c(SCc2ccccc2)cnn(Cc2ccccc2)c1=O 2.4, COc1ccc(C(=O)Nc2ccc(F)cc2F)cc1 2, O=C(NNc1cc(Cl)ccc1Cl)c1cccnc1Cl 2, S=c1[nH]nc(Nc2ccccc2)s1 2, COC(=O)c1sc2[nH]c(=S)n(N)c(=O)c2c1C 2, Cc1cc(C2=NNC(=Nc3ccc(S(=O)(=O)N4CCOCC4)cc3)SC2)c(C)n1CC1CCCO1 (stereo not drawn) 2.1, O=c1oc2ccccc2cc1-c1cn(-c2ccccc2)c(=S)[nH]1 2.3, S=c1[nH]nc(NCCc2ccccc2)s1 2.1, Cc1ccc(N=C2NC(=O)/C(=C/C=C/c3ccco3)S2)cc1C 2, O=C(NN=C1CCC(=NNC(=O)c2cccnc2)CC1)c1cccnc1 2, COC(=O)c1[nH]c2cccc(C)c2c1NC(=O)CN1CCCc2ccccc21 2.1, O=C(CN1CCN(c2ccccc2F)CC1)c1ccc2c(c1)OCO2 2, Cc1ccccc1N/N=C/c1ccc(N2CCOCC2)cc1 2.4

From PubChem BioAssay AID1216 (Sanford-Burnham Center for Chemical Genomics, 2008)
